29 molecules from ChEMBL document CHEMBL4765424 (Eur J Med Chem, 2020) can be followed below.

Structures are written as SMILES.

The nature of test [1]: Inhibition of SARS CoV2 C-terminal His6-tagged 3CL protease expressed in Escherichia coli BL21 DE3 using Thr-Ser-Ala-Val-Leu-Gln-pNA as substrate preincubated for 30 mins followed by substrate addition and measured for 20 mins by colorimetric method. More on the design: species or system Severe acute respiratory syndrome coronavirus 2.
Test [2] deals with Severe acute respiratory syndrome coronavirus 2. Description: Inhibition of SARS CoV2 C-terminal His6-tagged 3CL protease expressed in Escherichia coli BL21 DE3 at 50 uM using Thr-Ser-Ala-Val-Leu-Gln-pNA as substrate preincubated for 30 mins followed by substrate addition and measured for 20 mins by colorimetric method relative to control. The conditions noted are these: time 50.0 min. A digest of the protocol:
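Recombinant SARS-CoV-2 3CLpro comes from a synthetic full-length gene expressed in E. coli and purified. The enzyme was preincubated with compound for 30 min at room temperature in 40 mM PBS, 100 mM NaCl, 1 mM EDTA, 0.1% Triton, pH 7.3. TSAVLQ-pNA was then added to 200 μM final. A390 was read every 30 s for 20 min. Line 1 is percent inhibition at 50 μM. IC50s were fitted with a Hill1 function.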

For orientation: IC50 means the concentration that inhibits the measured activity by half. `CCCCN1C(=O)C(=O)c2cc(I)ccc21` had an IC50 in test [1] of 41.8 µM.
Usually inhibition stands for how much of the control response was suppressed. With `CCCCN1C(=O)C(=O)c2cc(C(=O)O)ccc21`, in test [2], the inhibition was less than 25%.
In the case of `CN1C(=O)C(=O)c2cc(C(=O)ON3C(=O)CCC3=O)ccc21`, the inhibition in test [2] stood at 45%.
Still for that read-out and setting: the result for `CCCN1C(=O)C(=O)c2cc(I)ccc21` reads 51%.
In test [1], `NC(=O)c1ccc2c(c1)C(=O)C(=O)N2Cc1ccc2cc(-c3ccccc3)ccc2c1` yielded an IC50 of 24.9 µM.
For the molecule `CCCN1C(=O)C(=O)c2cc(C(N)=O)ccc21`, the IC50 in test [1] worked out at 10.2 µM.
In the case of `O=C1C(=O)N(CN2CCOCC2)c2ccc(F)cc21`, in test [2], the inhibition is less than 25%.
As for `CCCN1C(=O)C(=O)c2cc(C(=O)O)ccc21`, in test [2], the inhibition was less than 25%.
In turn, `CCCCN1C(=O)C(=O)c2cc(C(N)=O)ccc21` had an IC50 in test [1] of 17.8 µM.
Molecule `O=C(O)c1ccc2c(c1)C(=O)C(=O)N2Cc1ccccc1` had an inhibition in test [2] of less than 25%.
Consider `COC(=O)c1ccc2c(c1)C(=O)C(=O)N2Cc1ccccc1`, for which the inhibition in test [2] stood at 45%.
Take `O=C1C(=O)N(CO)c2ccccc21`: in test [2], the inhibition was less than 25%.
`O=C1C(=O)N(CN2CCCCC2)c2ccc(F)cc21`: the inhibition in test [2] is less than 25%.
`CCCCN1C(=O)C(=O)c2cc(C(=O)OC)ccc21` had an inhibition in test [2] of 42%.
`O=C1C(=O)N(CN2CCOCC2)c2ccc(Cl)cc21` displayed an inhibition in test [2] of less than 25%.
In test [2], `O=C1C(=O)N(CN2CCOCC2)c2ccc([N+](=O)[O-])cc21` displayed an inhibition of less than 25%.
In test [2], `O=C1C(=O)N(CN2CCOCC2)c2ccccc21` showed an inhibition of less than 25%.
With `CCCN1C(=O)C(=O)c2cc(C(=O)OC)ccc21`, the inhibition in test [2] came out at 53%.
For the molecule `O=C(O)c1ccc2c(c1)C(=O)C(=O)N2Cc1ccc2ccccc2c1`, the inhibition in test [2] came out at 32%.
The same measure, in the same setting: the result for `CN1C(=O)C(=O)c2cc(I)ccc21` reads 25%.
With `COC(=O)c1ccc2c(c1)C(=O)C(=O)N2C`, the inhibition in test [2] was determined as 53%.
`O=C(ON1C(=O)CCC1=O)c1ccc2c(c1)C(=O)C(=O)N2Cc1ccccc1`: in test [1], inhibition was half-maximal at 15.5 µM (IC50).
Take `COC(=O)c1ccc2c(c1)C(=O)C(=O)N2CN1CCOCC1`: the inhibition in test [2] amounted to 32%.
In test [1], `NC(=O)c1ccc2c(c1)C(=O)C(=O)N2Cc1ccc2ccccc2c1` returned an IC50 of 0.045 µM.
In test [2], `CN1C(=O)C(=O)c2cc(C(=O)O)ccc21` yielded an inhibition of less than 25%.
In test [1], `NC(=O)c1ccc2c(c1)C(=O)C(=O)N2Cc1cc2ccccc2s1` showed an IC50 of 0.053 µM.
`NC(=O)c1ccc2c(c1)C(=O)C(=O)N2Cc1ccc2cc(Br)ccc2c1` registered an IC50 in test [1] of 0.047 µM.
On the same count and under the same terms, the result for `NC(=O)Cc1ccc2c(c1)C(=O)C(=O)N2Cc1ccc2ccccc2c1` reads 39.2 µM.
On to `CCCCN1C(=O)C(=O)c2cc(C(=O)ON3C(=O)CCC3=O)ccc21`, for which the inhibition in test [2] came to 47%.
